Measurements pooled from the literature.
Compare with care: the assays were run in different laboratories.
MAL12: Alpha-glucosidase MAL12 (MAL12, Saccharomyces cerevisiae S288c, UniProt P53341)

CC(C)C[C@H](NC(=O)[C@H](Cc1ccccc1)NC(=O)OCc1ccccc1)C(=O)C=O  IC50 (Cathepsin S (CTSS, Homo sapiens, UniProt P25774); enzyme activity; inhibitor; fluorescence): 0.15 µM
CC1(C)CC[C@]2(C(=O)O)CC[C@]3(C)C(=CC[C@@H]4[C@@]5(C)CC[C@H](O[C@@H]6O[C@H](C(=O)O)[C@@H](O)[C@H](O)[C@H]6O)C(C)(C)[C@@H]5CC[C@]43C)[C@@H]2C1  IC50 (MAL12; enzyme activity; inhibitor): 0.69 µM
COc1ccc(NC(=O)Cn2cc(COc3ccc(C(c4c(O)c5ccccc5oc4=O)c4c(O)c5ccccc5oc4=O)cc3OC)nn2)c(OC)c1  IC50 (MAL12; enzyme activity; inhibitor; absorbance): 52 µM
NC(=S)N/N=C/c1cc2ccccc2nc1SCc1cn(CC(=O)Nc2ccc([N+](=O)[O-])cc2)nn1  IC50 (MAL12; enzyme activity; inhibitor): 559 µM
CC1(CN)CCN(c2cnc3c(Sc4ccncc4Cl)n[nH]c3n2)CC1  IC50 (Tyrosine-protein phosphatase non-receptor type 1 (PTPN1, Homo sapiens, UniProt P18031); enzyme activity; inhibitor): > 100 µM
NC(=S)N/N=C/c1cc2ccccc2nc1SCc1cn(CC(=O)Nc2ccc(O)cc2)nn1  IC50 (MAL12; enzyme activity; inhibitor): 311 µM
COc1cc(C(c2c(O)c3ccccc3oc2=O)c2c(O)c3ccccc3oc2=O)ccc1OCc1cn(CC(=O)Nc2ccc(C)cc2C)nn1  IC50 (MAL12; enzyme activity; inhibitor; absorbance): 20.2 µM
Cc1ccc2[nH]c(=O)c(CNC3CCCCC3)cc2c1  IC50 (Alpha-1A adrenergic receptor (ADRA1A, Homo sapiens, UniProt P35348, M292L); calcium signal; antagonist): 11 µM
C[C@@H]1O[C@@H](O[C@H]2[C@H](O[C@H]3CC[C@@]4(C)[C@@H](CC[C@]5(C)[C@@H]4CC=C4[C@@H]6CC(C)(C)CC[C@]6(C(=O)O[C@@H]6O[C@H](CO[C@@H]7O[C@H](CO)[C@@H](O)[C@H](O)[C@H]7O)[C@@H](O)[C@H](O)[C@H]6O)CC[C@]45C)[C@]3(C)CO)OC[C@H](O)[C@@H]2O)[C@H](O)[C@H](O)[C@H]1O  IC50 (MAL12; enzyme activity; inhibitor): 1.74 µM
COc1cc(C(c2c(O)c3ccccc3oc2=O)c2c(O)c3ccccc3oc2=O)ccc1OCc1cn(CC(=O)Nc2cccc(Cl)c2)nn1  IC50 (MAL12; enzyme activity; inhibitor; absorbance): 85.4 µM
C[C@@H]1O[C@@H](O[C@H]2[C@H](O)[C@@H](O)[C@H](OC[C@H]3O[C@@H](OC(=O)[C@]45CCC(C)(C)C[C@H]4C4=CC[C@@H]6[C@@]7(C)CC[C@H](O[C@@H]8OC[C@H](O)[C@H](O)[C@H]8O[C@@H]8O[C@H](CO)[C@@H](O)[C@H](O)[C@H]8O)C(C)(C)[C@@H]7CC[C@@]6(C)[C@]4(C)CC5)[C@H](O)[C@@H](O)[C@@H]3O)O[C@@H]2CO)[C@H](O)[C@H](O)[C@H]1O  IC50 (MAL12; enzyme activity; inhibitor): 0.61 µM
COc1ccc(NC(=O)Cn2cc(CSc3nc4ccccc4cc3/C=N/NC(N)=S)nn2)cc1  IC50 (MAL12; enzyme activity; inhibitor): 192 µM
C[C@@H]1O[C@@H](O[C@H]2[C@H](O)[C@@H](O)[C@H](OC[C@H]3O[C@@H](OC(=O)[C@]45CCC(C)(C)C[C@H]4C4=CC[C@@H]6[C@@]7(C)CC[C@H](O[C@@H]8OC[C@H](O)[C@H](O)[C@H]8O)C(C)(C)[C@@H]7CC[C@@]6(C)[C@]4(C)CC5)[C@H](O)[C@@H](O)[C@@H]3O)O[C@@H]2CO)[C@H](O)[C@H](O)[C@H]1O  IC50 (MAL12; enzyme activity; inhibitor): 0.89 µM
Nc1ncnc2c1ncn2[C@@H]1O[C@H](CO)[C@@H](O)[C@H]1O  IC50 (Solute carrier family 22 member 6 (SLC22A6, Homo sapiens, UniProt Q4U2R8); transporter uptake; inhibitor; radiometric; oocytes): > 1000 µM
Cc1cccc(C)c1NC(=O)Cn1cc(CSc2nc3ccccc3cc2/C=N/NC(N)=S)nn1  IC50 (MAL12; enzyme activity; inhibitor): 150 µM
COc1cc(C(c2c(O)c3ccccc3oc2=O)c2c(O)c3ccccc3oc2=O)ccc1OCc1cn(CC(=O)Nc2cccc([N+](=O)[O-])c2)nn1  IC50 (MAL12; enzyme activity; inhibitor; absorbance): 16.3 µM
Cc1ccc2oc(=O)cc(NCCO)c2c1  IC50 (Alpha-1A adrenergic receptor (ADRA1A, Homo sapiens, UniProt P35348, I178V/M292L); calcium signal; antagonist): 324 µM
Cc1ccc(NC(=O)Cn2cc(CSc3nc4ccccc4cc3/C=N/NC(N)=S)nn2)cc1  IC50 (MAL12; enzyme activity; inhibitor): 490 µM
CC(=O)OC[C@H]1O[C@@H](OC[C@H]2O[C@@H](OC(=O)[C@]34CCC(C)(C)C[C@H]3C3=CC[C@@H]5[C@@]6(C)CC[C@H](O[C@@H]7OC[C@H](O)[C@H](O)[C@H]7O[C@@H]7O[C@H](CO)[C@@H](O)[C@H](O)[C@H]7O)C(C)(C)[C@@H]6CC[C@@]5(C)[C@]3(C)CC4)[C@H](O)[C@@H](O)[C@@H]2O)[C@H](O)[C@@H](O)[C@@H]1O[C@@H]1O[C@@H](C)[C@H](O)[C@@H](O)[C@H]1O  IC50 (MAL12; enzyme activity; inhibitor): 0.75 µM
NC(=S)N/N=C/c1cc2ccccc2nc1SCc1cn(CC(=O)Nc2ccc(Br)cc2)nn1  IC50 (MAL12; enzyme activity; inhibitor): 434 µM
C[C@@H](OC(C)(C)C)[C@H](NC(=O)OCc1ccccc1)C(=O)N[C@@H](CC1CCCCC1)C(=O)NN(CCC(N)=O)C(=O)C(Cl)Cl  IC50 (Replicase polyprotein 1ab, main protease (rep, Severe acute respiratory syndrome coronavirus 2, UniProt P0DTD1); enzyme activity; inhibitor; with preincubation): 0.068 µM
